# An excerpt weighted towards active compounds, which were near 2.4% of everything screened.
# Jurkat NFkB inh – lowers PMA/ionomycin-induced NF-kB signal in Jurkat cells; PMA/ionomycin-induced NF-kB luciferase reporter, luminescence; inhibition, % at 4 µM; actives 0.53% (n = 330,000); in the data active means inhibition above about 50%
# 697 NFkB inh – lowers PMA/ionomycin-induced NF-kB signal in 697 B cells. actives 0.33% (n = 330,000). inhibition, % at 4 µM. 697 B-cell NF-kB luciferase reporter, 16 h; in the data active means inhibition above about 35%
# MPTP block – blocks calcium-induced mitochondrial swelling; actives 1.4% (n = 360,000); inhibition, % at 10 µM; isolated mouse mitochondria, Ca2+ swelling absorbance, 30 min;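 active means inhibition of 50% or more, scaled per plate between neutral and stimulator controls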;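 further: 0% = DMSO wells given calcium and 100% = 1 mM EGTA wells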
# NR2E3 ag-1 – NR2E3 (human) agonism; Q9Y5X4; GST-NR2E3/biotin-RetCOR TR-FRET, 1536-well; inhibition of corepressor binding, % at 4.78 µM; actives 0.12% (n = 320,000); AID 2300;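 active means percent inhibition above the cutoff of mean plus 3 SD of all tested compounds, set per screening campaign, cut at about 20% in these data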;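 further: 0% = DMSO wells and 100% = biotin wells as full block of FRET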
# Target sequence (Q9Y5X4 whole entry, looked up): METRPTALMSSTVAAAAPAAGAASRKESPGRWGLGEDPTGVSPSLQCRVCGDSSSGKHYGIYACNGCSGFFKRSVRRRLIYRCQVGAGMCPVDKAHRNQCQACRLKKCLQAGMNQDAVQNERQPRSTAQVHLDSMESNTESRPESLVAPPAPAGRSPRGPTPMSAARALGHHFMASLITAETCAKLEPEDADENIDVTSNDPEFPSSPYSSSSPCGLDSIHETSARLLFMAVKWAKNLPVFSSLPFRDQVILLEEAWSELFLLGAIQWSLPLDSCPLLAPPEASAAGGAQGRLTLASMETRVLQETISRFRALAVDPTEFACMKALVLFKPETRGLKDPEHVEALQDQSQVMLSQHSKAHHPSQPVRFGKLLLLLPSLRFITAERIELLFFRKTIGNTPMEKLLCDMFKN
#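 Format: 1536-well format; test system: GST-NR2E3 and biotin-RetCOR proteins; read-out basis: percent inhibition of TR-FRET ratio; timing: 5 h incubation at 4 °C; detection: time-resolved FRET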
# NR2E3 ag-2 – human photoreceptor-specific nuclear receptor agonism | Q9Y5X4 | CHO-S Gal4-NCOR/VP16-NR2E3 two-hybrid, luciferase | inhibition of corepressor binding, % at 3.98 µM | actives 0.35% (n = 360,000);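 active means inhibition above the mean of all tested compounds plus 3 SD, cut at about 70% in these data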;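 further: 0% = DMSO with NR2E3 transfected cells and 100% = cells lacking NR2E3 construct; higher means lower luciferase signal from less NR2E3 corepressor binding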
# aDG glyco up – increases alpha dystroglycan glycosylation | actives 0.22% (n = 360,000) | activation, % at 10 µM | Pro5-aDG cells, alpha-DG glycosylation AlphaScreen (IIH6); 0% Pro5, 100% B10-LARGE cell signal | AID 624168;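 active means activation of at least 8% versus controls, or a plate z-score of at least 8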;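 further: Pro5 are CHO cells carrying HIG-tagged alpha-DG that lacks glycosylation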
# aDG glyco conf – confirmation of alpha dystroglycan glycosylation activators | shares compounds with aDG glyco up | Pro5-aDG cells, alpha-DG glycosylation, IIH6 AlphaLISA; scaled to LARGE-overexpressing B10 cells as 100% | activation, % at 10 µM (by protocol) | actives 17% (n = 600) | AID 651671;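 active means activation of at least 7% in one or more replicates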;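 further: cells exposed to compound for two days before detection; 0% = DMSO-treated Pro5 cells and 100% = DMSO-treated B10-LARGE cells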
# * marks the source's active call; other numbers are inactive results; / = no result shown.
SMILES,Jurkat NFkB inh,697 NFkB inh,MPTP block,NR2E3 ag-1,NR2E3 ag-2,aDG glyco up,aDG glyco conf
COc1ccccc1CNc1nc(Oc2cccc(F)c2)c2sccc2n1,/,/,0,/,-4,1,/
Cc1nn(C)cc1CNC(=O)COc1ccc(Cl)cc1Cl,-1,4,0,5,7,15*,0
O=C(Nc1ccc(-n2cc(Cl)cn2)cc1)c1ccncc1,9,-1,0,0,-34,2.8*,1
CCNC(=O)/N=C1/NC(=O)C(C(C)C)O1 (stereo unspecified),-2,-6,-1,1,-10,22*,-1
COc1ccccc1N(Cc1ccccc1)S(=O)(=O)c1cccc(C(=O)Nc2ncccc2C)c1,-6,2,0,0,25,0,/
COC(=O)/C=C/COc1ccccc1[N+](=O)[O-],14,-10,1,5,0,0,/
O=C(CN1C(=O)NC2(CCCC2)C1=O)N1CCN(S(=O)(=O)c2ccc(Cl)c(C(F)(F)F)c2)CC1,-11,-5,-1,-5,-10,0,/
O=C(O)CC/C(=N\NC(=O)c1ccccc1)c1cccs1,-10,9,0,-6,-73,0,/
COc1cc(C(=O)NNC(=O)c2cccc(Cl)c2)ccc1OCC(=O)N1CCOCC1,-19,10,0,3,6,0,/
CC(C)c1ccccc1OCC(=O)Nc1ccccc1C(=O)N1CCOCC1,11,11,0,0,-8,0,/
CC(=O)N1c2ccccc2S(=O)(=O)c2c1ccc1ccccc21,/,/,0,/,-10,13*,0
CN1C[C@@H]2[C@@H]3C(=O)N(C)C(=O)[C@@H]3[C@](C)(C1=O)N2C(=O)c1ccc(Cl)cc1,/,/,-2,/,-14,0,/
CC/C(=N\NC(=S)Nc1cc(C)ccc1C)c1ccc(OC(F)F)cc1,-24,-7,4,3,38,5.7*,0
CC(C)c1ccc(-c2cc(C(=O)N3CCOCC3)c3cc(Br)ccc3n2)cc1,-9,-105,1,4,-42,4.6*,9.4*
COC(=O)[C@@]1(Cc2ccc(F)cc2)[C@H]2c3cc(C(=O)N4CCCC4)n(CCSCCO)c3C[C@H]2CN1C(=O)c1ccccc1,/,/,-2,/,0,5.6*,0
Cc1ccc(-c2nn(-c3ccccc3)cc2C=C2C(=O)CC(C)(C)CC2=O)cc1,-35,-50,2,-3,-63,1,/
Cc1ccc(NC(=O)c2cncc(Br)c2)c([N+](=O)[O-])c1,-29,-4,0,-3,-19,45*,-1
O=C(COC(=O)c1cccc(Br)c1)NCCNC(=O)COC(=O)c1cccc(Br)c1,-3,-13,-1,5,-21,7.4*,0
CCN1CCN(c2cc(C)c3cc(NC(=O)c4ccc5c(c4)OCO5)ccc3n2)CC1,-3,-2,1,2,-32,0,/
COc1cc(/C=C/C(=O)Nc2nc3ccc(S(=O)(=O)NC(C)C)cc3s2)cc(OC)c1OC,12,-23,0,-3,-4,8.2*,6.1*
Cc1ccc(S(=O)(=O)N(C)C)cc1NC(=O)COC(=O)Cc1ccccc1F,6,15,-1,1,-18,11*,0
COc1ccc(CNC(=O)CSc2nc3cccnc3s2)cc1,-4,-1,2,-2,-35,0,/
CC1(C(=O)NCc2cccs2)CCN1C(=O)Cc1cccc2ccccc12 (stereo unspecified),/,/,1,/,-20,0,/
COC(=O)c1ccc(CSc2ccc3nnc(-c4ccccn4)n3n2)o1,-13,-47,0,1,-20,4.7*,0
COc1ccc([C@@H]2[C@@H]3C(=O)N(C(C)(C)C)C(=O)[C@@H]3[C@]3(Cc4ccccc4)C(=O)N(c4ccc(C)cc4)C(=O)N23)cc1,8,2,1,3,-25,0,/
SMILES,Jurkat NFkB inh,697 NFkB inh,MPTP block,NR2E3 ag-1,NR2E3 ag-2,aDG glyco up,aDG glyco conf
COCCn1c(SCC#N)nnc1-c1ccc(OC)cc1,-4,-9,0,-3,-10,4.7*,0
CC(COc1ccccc1)N1CCC(CO)(Cc2ccccc2)CC1 (stereo unspecified),-1,5,-1,1,-10,0,/
O=C(Nc1cc(Cl)ccc1-n1cncn1)c1ccc([N+](=O)[O-])s1,6,19,0,2,-12,12*,3.8*
CCCCN(CC)CCCNC(=O)c1cn(CC)c2ccc(S(=O)(=O)N3CCc4ccccc4C3)cc2c1=O,-1,0,-3,0,-16,8.5*,2
COc1ccccc1NS(=O)(=O)c1cc(NC(=O)CCC2CCCC2)ccc1N1CCOCC1,4,6,-2,6,5,0,/
COc1ccc(NC(=O)c2cc3ccccc3oc2=O)cc1,/,/,1,/,-113,0,/
CC(C)NC(=O)Cn1cc(C(=O)C2CC2)c2ccccc21,-13,14,2,3,9,11*,0
Cc1nc(SCC(=O)Nc2cc(C(N)=O)cc(C(N)=O)c2)c2c(C)c(C)sc2n1,1,12,1,14,-67,9.0*,13*
Cc1ccc(S(=O)(=O)c2c(N)n(Cc3ccco3)c3nc4ccccc4nc23)cc1C,22,7,12,2,15,40*,1
Cc1cccc(C)c1NC(=O)NCc1ccco1,3,13,0,-2,-8,0,/
COc1cccc(C(=O)Nc2cccc3ccccc23)c1OC,-11,-13,2,-1,-31,0,/
CC(C)CC(NC(N)=O)C(=O)OCC(=O)Nc1ccc(OC(F)F)cc1 (stereo unspecified),-5,10,2,3,7,0,/
COc1cnc(N(C)C)nc1Sc1ccc(Cl)cc1,16,8,0,0,-18,0,/
CCOC(=O)CSc1ccc2nnc(-c3cccs3)n2n1,3,4,-1,1,-4,9.1*,0
CC(C)N1CCN(c2ccc(OCC3COC(Cn4cncn4)(c4ccc(Cl)cc4Cl)O3)cc2)CC1 (stereo unspecified),/,/,0,/,28,21*,9.9*
COc1ccccc1N1CCN(C(=O)CSc2ccccc2)CC1,-34,-43,-1,1,-42,0,/
COc1cc(NC(=O)c2cnc(N)s2)cc(C(=O)Nc2cccc(C(F)(F)F)c2)c1,-20,-18,0,3,-4,0,/

# Assay outcomes from PubChem BioAssay.
